{"source": "ChEMBL document CHEMBL4622968", "about": "“Discovery of [1,2,4]triazolo[4,3-a]pyridines as potent Smoothened inhibitors targeting the Hedgehog pathway with improved antitumor activity in vivo” (Bioorg Med Chem, 2020)", "key": {"HeLa": {"tested_on": "HeLa", "assay": "Antiproliferation activity against human HeLa cells assessed as reduction in cell viability incubated for 72 hrs by MTT assay", "type": "functional, cell-based", "method_in_brief": "(§1)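 MTT assay. Cells were plated overnight and exposed to a range of concentrations for 72 h. MTT was then added for 4 h and absorbance read at 570 nm. Inhibition% = [(control − compound)/(control − blank)] × 100. IC50 was fitted from the curves. Mean ± S.D. of 3–5 separate experiments. RPMI 1640 + 10% FBS; MCF10A in DMEM/F12 with 5% horse serum, EGF, hydrocortisone, insulin and cholera toxin.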"}, "Protein smoothened [1]": {"molecular_target": "T1, Protein smoothened (Homo sapiens, UniProt Q99835)", "T1 sequence (Q99835 whole entry)": "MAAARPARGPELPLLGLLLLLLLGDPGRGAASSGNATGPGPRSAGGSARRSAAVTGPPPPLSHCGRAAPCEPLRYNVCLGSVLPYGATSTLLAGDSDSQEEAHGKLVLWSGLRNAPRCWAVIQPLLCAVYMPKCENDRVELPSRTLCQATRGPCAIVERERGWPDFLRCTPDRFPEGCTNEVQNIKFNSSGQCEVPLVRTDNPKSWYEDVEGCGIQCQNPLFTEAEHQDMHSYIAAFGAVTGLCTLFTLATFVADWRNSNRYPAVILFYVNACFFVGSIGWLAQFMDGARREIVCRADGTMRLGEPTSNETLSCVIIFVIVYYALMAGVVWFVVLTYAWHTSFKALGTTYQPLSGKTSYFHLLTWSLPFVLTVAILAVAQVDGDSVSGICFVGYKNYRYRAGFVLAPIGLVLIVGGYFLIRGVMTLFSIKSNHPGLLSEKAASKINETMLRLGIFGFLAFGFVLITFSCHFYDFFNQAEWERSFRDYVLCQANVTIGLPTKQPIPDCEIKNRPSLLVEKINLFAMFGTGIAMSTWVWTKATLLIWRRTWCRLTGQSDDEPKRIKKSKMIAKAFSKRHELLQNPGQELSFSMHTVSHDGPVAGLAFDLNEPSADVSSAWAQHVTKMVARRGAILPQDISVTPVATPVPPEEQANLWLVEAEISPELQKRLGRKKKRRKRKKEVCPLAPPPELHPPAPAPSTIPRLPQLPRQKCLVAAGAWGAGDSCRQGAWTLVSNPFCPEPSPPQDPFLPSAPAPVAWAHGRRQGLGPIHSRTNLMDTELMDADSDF", "assay": "Binding affinity to recombinant human Smo receptor assessed as dissociation rate constant by SPR analysis", "method_in_brief": "(§2)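 Surface plasmon resonance with recombinant Smo protein, run in PBS at a flow rate of 2 μL/s and 4 °C. Analytes were injected at 2.5, 5 and 10 μM. The chip was regenerated with 0.5% SDS:glycine-HCl pH 2.0 (1:1). ka, kd, Rmax, KA and KD came from a global fit of the sensorgrams.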"}, "Protein smoothened [2]": {"molecular_target": "T1, Protein smoothened", "assay": "Binding affinity to recombinant human Smo receptor assessed as maximum response at equilibrium by SPR analysis", "method_in_brief": "as §2"}, "MDA-MB-468 [3]": {"tested_on": "MDA-MB-468", "assay": "Induction of cell cycle arrest in human MDA-MB-468 cells assessed as cell accumulation at G0/G1 phase at 28 uM incubated for 48 hrs by propidium iodide staining-based flow cytometric analysis (reference value: 38.94 %)", "type": "functional", "method_in_brief": "(§3)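 Cells were seeded at 1.2×10^5 per well and treated for 48 h (MDA-MB-468: 14, 28, 56 μM). Cells were fixed in 75% ethanol at −20 °C overnight, stained with PI and analysed by flow cytometry. Mean ± S.D. of three independent experiments versus DMSO.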"}, "[4]": {"assay": "Acute toxicity in Kunming mouse assessed as lethality through intragastric administration observed for 14 days", "conditions": "in vivo, po", "method_in_brief": "(§4)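 Kunming mice, groups of 5 female and 5 male per dose, dosed once by gavage at graded doses; mortality recorded over 14 days as dead/treated and percent. LD50 derived by improved Karber's method: LD50 = lg^-1[xm − i(ΣP − 0.5)], xm log of maximal dose, i log ratio of neighbouring doses; 95% confidence intervals given.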"}, "AN3-CA": {"tested_on": "AN3-CA", "assay": "Antiproliferation activity against human AN3CA cells assessed as reduction in cell viability incubated for 72 hr by MTT assay", "type": "functional, cell-based", "method_in_brief": "as §1"}, "MDA-MB-468 [5]": {"tested_on": "MDA-MB-468", "assay": "Induction of cell cycle arrest in human MDA-MB-468 cells assessed as cell accumulation at G2/M phase incubated for 48 hrs by propidium iodide staining-based flow cytometric analysis", "type": "functional", "method_in_brief": "as §3"}, "MDA-MB-468 [6]": {"tested_on": "MDA-MB-468", "assay": "Induction of cell cycle arrest in human MDA-MB-468 cells assessed as cell accumulation at G2/M phase at 28 uM incubated for 48 hrs by propidium iodide staining-based flow cytometric analysis (reference value: 26.66 %)", "type": "functional", "method_in_brief": "as §3"}, "[7]": {"assay": "Acute toxicity in Kunming mouse assessed as mortality at 3453 mg/kg, ig observed for 14 days relative to control", "type": "organism-based", "conditions": "in vivo, po, read-out: Activity", "method_in_brief": "as §4"}, "MCF-10A": {"tested_on": "MCF-10A", "assay": "Cytotoxicity against human MCF10A cells assessed as cell viability incubated for 72 hrs measured by MTT assay", "type": "cell-based", "method_in_brief": "as §1"}, "[8]": {"assay": "Acute toxicity in Kunming mouse assessed as mortality at 3965 mg/kg, ig observed for 14 days relative to control", "type": "organism-based", "conditions": "in vivo, po, read-out: Activity", "method_in_brief": "as §4"}, "MDA-MB-468 [9]": {"tested_on": "MDA-MB-468", "assay": "Induction of apoptosis in human MDA-MB-468 cells assessed as necrotic cells at 28 uM incubated for 48 hrs by annexin-V-FITC staining based flow cytometric method (reference value: 1.52 %)", "type": "functional"}, "MDA-MB-468 [10]": {"tested_on": "MDA-MB-468", "assay": "Induction of apoptosis in human MDA-MB-468 cells assessed as late apoptotic cells at 56 uM incubated for 48 hrs by annexin-V-FITC staining based flow cytometric method (reference value: 0.99 %)", "type": "functional"}, "Protein smoothened [11]": {"molecular_target": "T1, Protein smoothened", "assay": "Displacement of BODIPY-Cyclopamine from wild type Smo receptor (unknown origin) expressed in HEK293 cells incubated for 12 hrs by Hoechst 33342 based fluorescence microscopic method", "type": "cell-based", "method_in_brief": "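HEK293 cells were transiently transfected in triplicate with a wild-type Smo plasmid, with expression confirmed by western blot. Cells were loaded with BODIPY-cyclopamine, then given unlabelled cyclopamine (25 μM) or test compound (1 or 25 μM) for 12 h at 37 °C. Nuclei were counterstained with Hoechst 33342. Green fluorescence was imaged by fluorescence microscopy.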"}, "MDA-MB-468 [12]": {"tested_on": "MDA-MB-468", "assay": "Induction of apoptosis in human MDA-MB-468 cells assessed as live cells at 56 uM incubated for 48 hrs by annexin-V-FITC staining based flow cytometric method (reference value: 98.5 %)", "type": "functional"}, "Protein smoothened [13]": {"molecular_target": "T1, Protein smoothened", "assay": "Binding affinity to recombinant human Smo receptor assessed as association constant at equilibrium by SPR analysis"}, "MDA-MB-468 [14]": {"tested_on": "MDA-MB-468", "assay": "Induction of apoptosis in human MDA-MB-468 cells assessed as early apoptotic cells at 14 uM incubated for 48 hrs by annexin-V-FITC staining based flow cytometric method (reference value: 2.00 %)", "type": "functional"}, "Protein smoothened [15]": {"molecular_target": "T1, Protein smoothened", "assay": "Binding affinity to recombinant human Smo receptor assessed as dissociation constant at equilibrium by SPR analysis"}, "MDA-MB-468 [16]": {"tested_on": "MDA-MB-468", "assay": "Induction of cell cycle arrest in human MDA-MB-468 cells assessed as cell accumulation at G0/G1 phase at 56 uM incubated for 48 hrs by propidium iodide staining-based flow cytometric analysis (reference value: 38.94 %)", "type": "functional", "method_in_brief": "as §3"}, "MDA-MB-231 [17]": {"tested_on": "MDA-MB-231", "assay": "Induction of cell cycle arrest in human MDA-MB-231 cells assessed as cell accumulation at G0/G1 phase incubated for 48 hrs by propidium iodide staining-based flow cytometric analysis", "type": "functional"}, "[18]": {"assay": "Acute toxicity in Kunming mouse assessed as mortality at 3008 mg/kg, ig observed for 14 days relative to control", "type": "organism-based", "conditions": "in vivo, po, read-out: Activity", "method_in_brief": "as §4"}, "T47D": {"tested_on": "T47D", "assay": "Antiproliferation activity against human T47D cells assessed as reduction in cell viability incubated for 72 hr by MTT assay", "type": "functional, cell-based", "method_in_brief": "as §1"}, "MDA-MB-468 [19]": {"tested_on": "MDA-MB-468", "assay": "Induction of cell cycle arrest in human MDA-MB-468 cells assessed as cell accumulation at S phase at 28 uM incubated for 48 hrs by propidium iodide staining-based flow cytometric analysis (reference value: 34.20 %)", "type": "functional", "method_in_brief": "as §3"}, "MDA-MB-231 [20]": {"tested_on": "MDA-MB-231", "assay": "Induction of apoptosis in human MDA-MB-231 cells assessed as increase in apoptosis incubated for 48 hrs by annexin-V-FITC/PI staining based flow cytometric method", "type": "functional, cell-based"}, "MDA-MB-468 [21]": {"tested_on": "MDA-MB-468", "assay": "Induction of apoptosis in human MDA-MB-468 cells assessed as decrease in Bcl2 protein expression level incubated for 1 hr by Western blot analysis", "type": "functional, cell-based"}, "MDA-MB-468 [22]": {"tested_on": "MDA-MB-468", "assay": "Induction of cell cycle arrest in human MDA-MB-468 cells assessed as cell accumulation at G0/G1 phase at 14 uM incubated for 48 hrs by propidium iodide staining-based flow cytometric analysis (reference value: 38.94 %)", "type": "functional", "method_in_brief": "as §3"}, "[23]": {"assay": "Toxicity in BALB/c mouse xenografted with human MDA-MB-468 cells assessed as body weight at 80 to 100 mg/kg, ig measured every day for 21 day", "type": "organism-based", "conditions": "in vivo, po, 504 h", "method_in_brief": "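Female BALB/c nude mice, 6–8 weeks, given 1.0×10^7 MDA-MB-468 cells s.c. in right posterior flank; at 100 mm3 tumours, randomized into groups of five. Daily gavage at 80 or 100 mg/kg in saline with 0.1% Tween 80, or vehicle alone; body weight recorded daily, tumour volume every 2 days; sacrificed day 21.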"}}, "note": "pIC50, pKd: −log10 of the molar value. The source made the active and inactive calls. No cut-off for these calls is given here."}
{"smiles": "O=C(Nc1ccc(Cl)c(-c2nnc3c(Cl)cccn23)c1)c1ccc(Cl)nc1Cl", "values": [{"measurement": "pIC50", "setting": "HeLa", "result": 4.18}, {"measurement": "Kdiss", "setting": "Protein smoothened [1]", "result": 0.00375, "unit": "×10⁻³ /s"}, {"measurement": "Rmax", "setting": "Protein smoothened [2]", "result": 90.5, "unit": "RU"}, {"measurement": "Activity", "setting": "MDA-MB-468 [3]", "result": 29.86, "unit": "%"}, {"measurement": "LD50 at 336 h", "setting": "[4]", "result": 3880, "unit": "mg/kg"}, {"measurement": "pIC50", "setting": "AN3-CA", "result": 4.35}, {"measurement": "Activity", "setting": "MDA-MB-468 [5]", "result": "Dose-dependent effect"}, {"measurement": "Activity", "setting": "MDA-MB-468 [6]", "result": 39.75, "unit": "%"}, {"measurement": "mortality at 336 h", "setting": "[7]", "result": 30, "unit": "%"}, {"measurement": "pIC50", "setting": "MCF-10A", "result": "< 4.00"}, {"measurement": "mortality at 336 h", "setting": "[8]", "result": 50, "unit": "%"}, {"measurement": "Activity", "setting": "MDA-MB-468 [9]", "result": 9.86, "unit": "%"}, {"measurement": "Activity", "setting": "MDA-MB-468 [10]", "result": 24.1, "unit": "%"}, {"measurement": "Activity", "setting": "Protein smoothened [11]", "result": "Dose-dependent effect"}, {"measurement": "Activity", "setting": "MDA-MB-468 [12]", "result": 60.3, "unit": "%"}, {"measurement": "KA", "setting": "Protein smoothened [13]", "result": 9.71, "unit": "×10⁷ /M"}, {"measurement": "Activity", "setting": "MDA-MB-468 [14]", "result": 8.63, "unit": "%"}, {"measurement": "pKd", "setting": "Protein smoothened [15]", "result": 7.99}, {"measurement": "Activity", "setting": "MDA-MB-468 [16]", "result": 29, "unit": "%"}, {"measurement": "Activity", "setting": "MDA-MB-231 [17]", "result": "Dose-dependent effect"}, {"measurement": "mortality at 336 h", "setting": "[18]", "result": 10, "unit": "%"}, {"measurement": "pIC50", "setting": "T47D", "result": 4.37}, {"measurement": "Activity", "setting": "MDA-MB-468 [19]", "result": 39, "unit": "%"}, {"measurement": "Activity", "setting": "MDA-MB-231 [20]", "result": "Dose-dependent effect"}, {"measurement": "Activity", "setting": "MDA-MB-468 [21]", "result": "Active"}, {"measurement": "Activity", "setting": "MDA-MB-468 [22]", "result": 30.69, "unit": "%"}, {"measurement": "Activity", "setting": "[23]", "result": "Non-Toxic"}]}
